ChEMBL document CHEMBL1287740, “Synthesis and bio-evaluation of alkylaminoaryl phenyl cyclopropyl methanones as antitubercular and antimalarial agents” (Bioorg Med Chem, 2010)
Converted amounts (≈) assume the structure as drawn. The source made the active and inactive calls. The calls are words filed in the database; no cut-off is given here.

Legend:
[1] = system: Mycobacterium tuberculosis; test: Antimicrobial activity against Mycobacterium tuberculosis H37Rv after 30 days by agar microdilution method; assay type: functional
Method in brief: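 Twofold dilutions of compound in DMSO incorporated into Middlebrook 7H10 medium with OADC supplement in slanted tubes, preincubated 37 °C for 24 h, then streaked with H37Rv harvested from L-J medium into 0.85% saline with 0.05% Tween-80 (5 × 10^5 bacilli per tube). Incubated at 37 °C; MIC = lowest concentration giving complete inhibition of colonies versus drug-free control.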

Plasmodium falciparum [2] = test: Antimalarial activity against Plasmodium falciparum 3D7 assessed as maturation of schizonts after 24 to 32 hrs by microdilution method; assay type: functional
Method in brief: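 P. falciparum 3D7 (chloroquine sensitive); twofold serial dilutions in complete RPMI 1640 from 10 mg/ml DMSO stocks, parasitized RBCs added (final hematocrit 3–4%, 1.0–2.0% parasitaemia, >95% rings). Incubated 24–32 h at 37 °C with 5% CO2. Thin smears stained with 15% Giemsa; schizont maturation scored against controls to give MIC.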

Plasmodium falciparum [3] = test: Antimalarial activity against Plasmodium falciparum 3D7 assessed as radiolabeled hypoxanthine uptake after 48 hrs by scintillation counting; assay type: functional, organism-based; conditions: 3D7, 48 h
Method in brief: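 Chloroquine-sensitive P. falciparum 3D7 asynchronous culture at 0.5% parasitaemia and 1.5% hematocrit, exposed to compounds for 24 h at 37 °C in CO2. Radiolabelled hypoxanthine (0.5 µCi/well) then added and incubation continued 48 h. Cells harvested onto filter paper, and radioactivity counted by scintillation β-counter. IC50 derived from hypoxanthine uptake.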

[4] = Cytotoxicity against african green monkey Vero cells after 72 hrs; assay type: cell-based; conditions: chlorocebus sabaeus
Method in brief: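 Vero (C1008 monkey kidney) cells grown in MEM + 15% FBS, 5% CO2, 37 °C. Trypsinized cells at 1 × 10^5 cells/ml seeded and allowed to adhere overnight, then exposed to serial compound dilutions for 72 h. Resazurin added and fluorescence read after 4 h.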

[5] = Selectivity index, ratio of CC50 for african green monkey (Cercopithecus aethiops) Vero cells to IC50 for Plasmodium falciparum 3D7; assay type: functional
Method in brief: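 Ratio of Vero CC50 (resazurin fluorescence after 72 h exposure) to P. falciparum 3D7 IC50 (radiolabelled hypoxanthine uptake; 24 h compound exposure, then 48 h with label).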

Mycolicibacterium aurum [6] = test: Inhibition of type II fatty acid biosynthesis pathway in Mycobacterium aurum at 25 uM after 12 hrs by lacZ reporter assay relative to untreated control; assay type: functional
Method in brief: (§1)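 Recombinant M. aurum lacZ reporter strains (kasA promoter or hsp60 promoter) grown in Sauton's medium with kanamycin at 37 °C to 0.5 OD600, diluted to 0.04–0.05 OD, equilibrated 2 h, then treated 12 h at 37 °C (10, 25, 50, 75 µM). Cells sonicated in PBS pH 7.2 and protein normalized by Bradford. β-gal measured with ONPG (4 mg/ml), 30 min at 37 °C, stopped with Na2CO3, OD 410 nm. Triplicates, relative to untreated control.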

Mycolicibacterium aurum [7] = test: Inhibition of type II fatty acid biosynthesis pathway in Mycobacterium aurum at 50 uM after 12 hrs by lacZ reporter assay relative to untreated control; assay type: functional; method in brief: as §1

Row | SMILES | MIC [1] | MIC (Plasmodium falciparum [2]) [µg/mL] | IC50 (Plasmodium falciparum [3]) [µg/mL] | CC50 at 72 h [4] [µg/mL] | Ratio CC50/IC50 [5] | inhibition at 25 µM (Mycolicibacterium aurum [6]) [%] | inhibition at 50 µM (Mycolicibacterium aurum [7]) [%] | inhibition (Mycolicibacterium aurum [6]) | inhibition (Mycolicibacterium aurum [7])
1 | CCCCCCCC/C=C\CCCCCCCCNc1ccc(C(=O)C2CC2c2ccc(Cl)cc2)cc1 (centres undefined) | 12.5 µg/mL (≈ 23.9 µM) | > 50 | 75.1 (≈ 144 µM) | 393 (≈ 753 µM) | 5.24 | – | – | – | –
2 | O=C(c1ccc(NCCn2cncn2)cc1)C1CC1c1ccc(Cl)cc1 (centres undefined) | 12.5 µg/mL (≈ 34.1 µM) | 10 (≈ 27.3 µM) | 3.41 (≈ 9.3 µM) | 39.9 (≈ 109 µM) | 11.7 | 17.9 | 30.1 | – | –
3 | CN1CCN(c2ccc(C(=O)C3CC3c3ccc(Cl)cc3)cc2)CC1 (centres undefined) | 6.25 µg/mL (≈ 17.6 µM) | 10 (≈ 28.2 µM) | 0.54 (≈ 1.52 µM) | 82.1 (≈ 231 µM) | 151.96 | – | 0.17 | inactive | –
4 | CCCCCCCNc1ccc(C(=O)C2CC2c2ccc(Cl)cc2)cc1 (centres undefined) | > 12.5 µg/mL | 0.3 (≈ 0.811 µM) | 0.08 (≈ 0.216 µM) | 398 (≈ 1080 µM) | 4975 | – | – | inactive | inactive
5 | O=C(c1ccc(NCc2ccco2)cc1)C1CC1c1ccc(Cl)cc1 (centres undefined) | 3.12 µg/mL (≈ 8.87 µM) | 10 (≈ 28.4 µM) | 1.71 (≈ 4.86 µM) | 256 (≈ 727 µM) | 149.64 | 16.5 | 27.4 | – | –
6 | O=C(c1ccc(NCCn2cnc3ccccc32)cc1)C1CC1c1ccc(Cl)cc1 (centres undefined) | 12.5 µg/mL (≈ 30.1 µM) | 2 (≈ 4.81 µM) | 0.74 (≈ 1.78 µM) | 285 (≈ 686 µM) | 385.45 | 1.03 | 16.9 | – | –
7 | O=C(c1ccc(N2CCOCC2)cc1)C1CC1c1ccc(Cl)cc1 (centres undefined) | > 12.5 µg/mL | 10 (≈ 29.3 µM) | 3.02 (≈ 8.83 µM) | 453 (≈ 1320 µM) | 149.92 | 29.8 | 3.81 | – | –
8 | O=C(/C=C/c1ccc(Cl)cc1)c1ccc(N2CCOCC2)cc1 | 6.25 µg/mL (≈ 19.1 µM) | 50 (≈ 153 µM) | 4.86 (≈ 14.8 µM) | 35.6 (≈ 109 µM) | 7.33 | 47.1 | 42.9 | – | –
9 | CCCCCCCCNc1ccc(C(=O)C2CC2c2ccc(Cl)cc2)cc1 (centres undefined) | > 12.5 µg/mL | 10 (≈ 26 µM) | 2.13 (≈ 5.55 µM) | 214 (≈ 558 µM) | 100.53 | 30.2 | 23.9 | – | –
10 | CCCCN(CCCC)c1ccc(C(=O)C2CC2c2ccc(Cl)cc2)cc1 (centres undefined) | 12.5 µg/mL (≈ 32.6 µM) | 10 (≈ 26 µM) | 0.73 (≈ 1.9 µM) | 431 (≈ 1120 µM) | 590.04 | 41.5 | 37.5 | – | –
11 | CCCCNc1ccc(C(=O)C2CC2c2ccc(Cl)cc2)cc1 (centres undefined) | 12.5 µg/mL (≈ 38.1 µM) | 0.6 (≈ 1.83 µM) | 0.33 (≈ 1.01 µM) | 316 (≈ 965 µM) | 958.69 | 39.5 | 60.9 | – | –
12 | O=C(c1ccc(N2CCN(c3cccc(Cl)c3Cl)CC2)cc1)C1CC1c1ccc(Cl)cc1 (centres undefined) | 12.5 µg/mL (≈ 25.7 µM) | 50 (≈ 103 µM) | 8.82 (≈ 18.2 µM) | 383 (≈ 788 µM) | 43.38 | 15.7 | 31.8 | – | –
13 | COc1ccc(C2CC2C(=O)c2ccc(N3CCN(C)CC3)cc2)cc1OC (centres undefined) | > 12.5 µg/mL | 50 (≈ 131 µM) | 2.09 (≈ 5.49 µM) | 77.8 (≈ 205 µM) | 37.23 | – | – | – | –
14 | CCN(CC)CCCC(C)Nc1ccnc2cc(Cl)ccc12 (centres undefined) [CHLOROQUINE] | – | 0.05 (≈ 0.156 µM) | – | – | – | – | – | – | –
15 | CCCCCCCNc1ccc(C(=O)C2CC2c2ccc(OC)c(OC)c2)cc1 (centres undefined) | > 12.5 µg/mL | 10 (≈ 25.3 µM) | 2.24 (≈ 5.66 µM) | 273 (≈ 689 µM) | 121.67 | – | – | – | –
16 | O=C(/C=C/c1ccc(Cl)cc1)c1ccc(N2CCCCC2)cc1 | > 12.5 µg/mL | 50 (≈ 153 µM) | 8.92 (≈ 27.4 µM) | 235 (≈ 720 µM) | 26.3 | – | – | – | –
17 | CCCCCCCCCCCCNc1ccc(C(=O)C2CC2c2ccc(Cl)cc2)cc1 (centres undefined) | Insoluble | > 50 | 10.4 (≈ 23.6 µM) | 386 (≈ 876 µM) | 37.08 | 27 | 32.7 | – | –
18 | CC(C)CCCC(C)Nc1ccc(C(=O)C2CC2c2ccc(Cl)cc2)cc1 (centres undefined) | > 12.5 µg/mL | – | – | – | – | 17.5 | 27.4 | – | –
19 | NNC(=O)c1ccncc1 [ISONIAZID] | 0.025 µg/mL (≈ 0.182 µM) | – | – | – | – | – | – | – | –
20 | CN(C)c1ccc(C(=O)C2CC2c2ccc(Cl)cc2)cc1 (centres undefined) | Insoluble | 10 (≈ 33.4 µM) | 1.43 (≈ 4.77 µM) | 344 (≈ 1150 µM) | 240.4 | – | – | – | –
21 | O=C(c1ccc(N2CCCC2)cc1)C1CC1c1ccc(Cl)cc1 (centres undefined) | 12.5 µg/mL (≈ 38.4 µM) | > 50 | 9.75 (≈ 29.9 µM) | 431 (≈ 1320 µM) | 44.26 | – | – | – | –
22 | COc1ccc(CNc2ccc(C(=O)C3CC3c3ccc(Cl)cc3)cc2)cc1OC (centres undefined) | > 12.5 µg/mL | 10 (≈ 23.7 µM) | 8 (≈ 19 µM) | 422 (≈ 1000 µM) | 52.73 | – | – | – | –
23 | O=C(/C=C/c1ccc(Cl)cc1)c1ccc(NCc2ccco2)cc1 | 12.5 µg/mL (≈ 37 µM) | 10 (≈ 29.6 µM) | 0.76 (≈ 2.25 µM) | 404 (≈ 1200 µM) | 531.62 | – | – | – | –
24 | O=C(c1ccc(NCCO)cc1)C1CC1c1ccc(Cl)cc1 (centres undefined) | > 12.5 µg/mL | 2 (≈ 6.33 µM) | 0.6 (≈ 1.9 µM) | 305 (≈ 966 µM) | 508.33 | – | – | – | –
25 | O=C(c1ccc(N2CCCCC2)cc1)C1CC1c1ccc(Cl)cc1 (centres undefined) | > 12.5 µg/mL | 10 (≈ 29.4 µM) | 6.05 (≈ 17.8 µM) | 284 (≈ 836 µM) | 46.99 | – | – | – | –
